Columns and labels:
[1] = Volume of distribution at steady state in Sprague-Dawley rat at 2 mg/kg, iv after 0.17 to 24 hrs by LC/MS/MS analysis; type: ADME, organism-based; parameters: dose 2 mg/kg, route intravenous; conditions: in vivo, read-out: Vdss
How it was run: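 Sprague–Dawley rats (n = 3) dosed 2 mg/kg iv in PEG:ethanol 90:10 (v/v) at 1 mL/kg. Plasma stored at –20 °C and quantified by LC/MS/MS after acetonitrile precipitation with internal standard.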

[2] = AUC in Sprague-Dawley rat at 10 mg/kg, po dosed as aqueous suspension of 1% polysorbate 80 in 0.5% methylcellulose after 0.25 to 24 hrs by LC/MS/MS analysis; type: ADME, organism-based; parameters: time upper 24 hr, time lower 0.25 hr, dose 10 mg/kg, route oral; conditions: in vivo
[3] = Cmax in Sprague-Dawley rat at 10 mg/kg, po dosed as aqueous suspension of 1% polysorbate 80 in 0.5% methylcellulose after 2 to 4 hrs by LC/MS/MS analysis; type: ADME, organism-based; parameters: dose 10 mg/kg, route oral; conditions: in vivo
[4] = Cmax in Sprague-Dawley rat at 10 mg/kg, po dosed as aqueous suspension of Labrafil M 1944CS/DMAC/polysorbate 80, 85:10:5 (v/v) after 2 to 4 hrs by LC/MS/MS analysis; type: ADME, organism-based; parameters: dose 10 mg/kg, route oral; conditions: in vivo
[5] = Metabolic stability in NADPH-fortified human liver microsomes assessed as parent compound remaining at 10 uM after 30 mins by HPLC/UV/MS analysis; type: ADME, Microsome; conditions: read-out: Stability
How it was run: (§1)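 Pooled rat or human liver microsomes 1 mg/mL, 10 μM substrate, 100 mM potassium phosphate pH 7.4, 37 °C, started with NADPH-regenerating system (1.3 mM NADP+, 3.3 mM glucose-6-phosphate, 3.3 mM MgCl2, 0.5 U/mL G6PDH); GSH 5 mM in trapping runs. Sampled 0 and 30 min, acetonitrile quench; abundance as UV peak area (330–340 nm) fraction of all drug-related components by HPLC/UV/MS.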

Liver microsomes = assay: Metabolic stability in NADPH-fortified human liver microsomes assessed as pyrazinone oxidation metabolite formation at 10 uM after 30 mins by HPLC/UV/MS analysis; type: ADME, Microsome; conditions: 0.5 h; how it was run: as §1
Rattus norvegicus [6] = assay: Plasma free concentration in Sprague-Dawley rat at 1 mg/kg, po after 1 to 3 hrs by LC/MS/MS analysis; type: ADME, organism-based; parameters: dose 1 mg/kg, route oral; conditions: in vivo
Rattus norvegicus [7] = assay: Plasma free concentration in Sprague-Dawley rat at 1.8 mg/kg, po after 1 to 3 hrs by LC/MS/MS analysis; type: ADME, organism-based; parameters: dose 1.8 mg/kg, route oral; conditions: in vivo
[8] = AUC in Beagle dog at 3 mg/kg, po dosed as aqueous suspension of Labrafil M 1944CS/DMAC/polysorbate 80, 85:10:5 (v/v) after 0.25 to 24 hrs by LC/MS/MS analysis; type: ADME, organism-based, Canis lupus familiaris; parameters: time upper 24 hr, time lower 0.25 hr, dose 3 mg/kg, route oral; conditions: plasma
How it was run: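 Oral solution dosing at 3 mg/kg in Labrafil M 1944CS/DMAC/polysorbate 80, 85:10:5 (v/v), at 1 mL/kg, in fasted male beagle dogs (n = 2). Samples were acetonitrile-precipitated with internal standard and measured by LC/MS/MS using selected reaction monitoring in positive ion mode.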

Rattus norvegicus [9] = assay: Toxicity in Sprague-Dawley rat at 60 mg/kg after 2 weeks; type: organism-based; parameters: dose 60 mg/kg; conditions: in vivo, 336 h

For COC[C@H](C1CC1)n1cc(C#N)nc(Nc2cc(C)c(OC(F)F)nc2C)c1=O, the Vd [1] was 11 L/kg, the AUC [2] was 4.1 µM·h and the Cmax [3] was 860 nM. For the same compound, the Cmax [4] was 1600 nM, the remaining at 0.5 h, 10 µM [5] was 56% and the Activity (Liver microsomes) was < 1%. The “Cp(f)” value (Rattus norvegicus [6]) was 1.6 nM, the “Cp(f)” value (Rattus norvegicus [7]) was 2.9 nM and the AUC [8] was 17 µM·h. The Activity (Rattus norvegicus [9]) was “Non-toxic”.

— ChEMBL document CHEMBL1154735, “A strategy to minimize reactive metabolite formation: discovery of (S)-4-(1-cyclopropyl-2-methoxyethyl)-6-[6-(difluoromethoxy)-2,5-dimethylpyridin-3-ylamino]-5-oxo-4,5-dihydropyrazine-2-carbonitrile as a potent, orally bioavailable corticotropin-releasing factor-1 receptor antagonist” (J Med Chem, 2009)
